Experimental data of several laboratories.
Each line is one published result; the experiments were not run side by side.
Target: Ephrin type-A receptor 2 (EPHA2, Homo sapiens, UniProt P29317)

Structure (SMILES)	assay	conditions	remaining binding [%]
CC1CCCN1c1nccc(-c2cnn3ncccc23)n1 (stereo not shown)	binding	1 µM	99
Nc1ncc2c(n1)-c1c([nH]c3ccc(C#CC4CC4)cc13)CCCC2	binding, competition with immobilised ligand	1 µM	100
N#Cc1ccccc1CSc1nnc2c(n1)[nH]c1ccccc12	binding, competition with immobilised ligand	10 µM	87
O=C(c1ccc(Nc2ncc(Cl)c(-c3ccc(Cl)s3)n2)cc1)N1CCC(N2CCCC2)CC1	binding, competition with immobilised ligand	1 µM	100
Nc1cnc(N2CCc3cc(S(=O)(=O)Nc4c(F)cc(Cl)cc4F)cc(N4CCCC4=O)c32)nc1	cell-free assay, competition with immobilised ligand	1 µM	100
CCN1CCN(Cc2ccc(C(=O)Nc3ccc(C)c(Oc4ccc5c(c4)CC(=O)N5)c3)cc2C(F)(F)F)CC1	binding, competition with immobilised ligand	1 µM	73
CNC(=O)[C@@H]1CC[C@@H](n2c(-c3ccc4cnccc4c3)nc3ccc(C(=O)NCc4cccc(C(N)=O)c4)cc32)C1	binding, competition with immobilised ligand	1 µM	98
Cn1nc(C(=O)NCc2ccc(C(=O)O)cc2)cc1-c1ccc2[nH]ccc2c1	cell-free assay, competition with immobilised ligand	0.1 µM	95
O=C(NCCCN1CCOCC1)c1ccc(Nc2nccc(-c3cc4ccccc4s3)n2)cc1	binding, competition with immobilised ligand	1 µM	72
N[C@@H]1CCN(c2nccc(-c3cnn4ncccc34)n2)C1	binding	1 µM	100
O=C(NCCCN1CCOCC1)c1ccc(Nc2ncc(Cl)c(-c3ccc(Cl)s3)n2)cc1	binding, competition with immobilised ligand	1 µM	100
C[C@@H]1CN(c2cc(-c3n[nH]c4ccc(OC5(C)CC5)cc34)ncn2)C[C@H](C)O1	cell-free assay, competition with immobilised ligand	0.1 µM	72
CN(C)c1nccc(-c2cnc3ncccn23)n1	binding	1 µM	100
C[C@H](c1ccnc(Nc2nc3ccc(-c4cc(N(C)C)ncn4)cc3[nH]2)c1)N1CCN(C(=O)CC(F)(F)F)CC1	cell-free assay, competition with immobilised ligand	0.1 µM	100
CN(c1nccc(-c2cnn3ncccc23)n1)C1CC1	binding	1 µM	99
Cc1noc([C@H]2C[C@@H](c3ccc(C(F)(F)F)cc3)CN(C(=O)N3CCS(=O)(=O)C3)C2)n1	cell-free assay, competition with immobilised ligand	1 µM	100
COc1cnc(Nc2cccc(S(N)(=O)=O)c2)nc1N1CCN(c2ccccc2)C(=O)C1	binding, competition with immobilised ligand	1 µM	99
C[C@@H]1CN(c2ccc3ncc(-c4ccc5[nH]nc(C6CC6)c5c4)n3n2)C[C@H](C)O1	binding, competition with immobilised ligand	0.5 µM	100
C[C@H](c1ccc(F)cc1)N(Cc1cccc(C(=O)O)c1)C(=O)c1cnc2ccccc2c1	cell-free assay, competition with immobilised ligand	1 µM	100
c1cnn2ncc(-c3ccnc(N4CCC45COC5)n3)c2c1	binding	1 µM	94
CCOCCn1cc(C(=O)Nc2ccc(-n3nc(-c4cccnc4)cc3C(F)(F)F)cn2)ccc1=O	cell-free assay, competition with immobilised ligand	1 µM	93
CN(C)c1nccc(-c2cnn3ncccc23)n1	binding	1 µM	85
CC(C)(C)c1ccc(-c2nc(CBr)nn2-c2cccc(O)c2)cc1	cell-free assay, competition with immobilised ligand	10 µM	89
C[C@H]1CCN(c2nccc(-c3cnn4ncccc34)n2)C1	binding	1 µM	100
O=C(NCC1CCOCC1)c1n[nH]cc1NC(=O)c1c(F)cccc1F	binding, competition with immobilised ligand	1 µM	100
